Where a name gives a salt, the structure may show the parent alone. Read-outs that look alike come from different tables or passages of the source.
How the values were obtained:
SfnG [1] = settings: cited from earlier work
MsuE = molecular target: T1, MsuE (Pseudomonas fluorescens, UniProt Q3K9A2); test: Fluorometric equilibrium titration of MsuE with oxidized FMN; type: binding
T1 sequence (Q3K9A2 1-187): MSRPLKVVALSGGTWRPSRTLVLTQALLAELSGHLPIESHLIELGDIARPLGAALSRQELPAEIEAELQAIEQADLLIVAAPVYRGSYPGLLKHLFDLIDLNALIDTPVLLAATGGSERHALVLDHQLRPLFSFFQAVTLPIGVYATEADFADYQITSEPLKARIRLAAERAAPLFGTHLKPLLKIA
Outline: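 Recombinant P. fluorescens enzyme titrated at equilibrium with oxidized FMN, binding followed by intrinsic protein fluorescence on a spectrofluorometer. FMN range: 0.2 µM to 400 µM for MsuC and MsuD, 0.033 µM to 260 µM for MsuE. The fit gave KD, total enzyme and R2. Values are ±SD from three assay replicates.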

SfnG [2] = molecular target: T2, SfnG (Pseudomonas fluorescens, UniProt Q3KC85); test: Surface plasmon resonance flavin binding assay, SfnG captured on NTA sensor chip
T2 sequence (Q3KC85 1-364): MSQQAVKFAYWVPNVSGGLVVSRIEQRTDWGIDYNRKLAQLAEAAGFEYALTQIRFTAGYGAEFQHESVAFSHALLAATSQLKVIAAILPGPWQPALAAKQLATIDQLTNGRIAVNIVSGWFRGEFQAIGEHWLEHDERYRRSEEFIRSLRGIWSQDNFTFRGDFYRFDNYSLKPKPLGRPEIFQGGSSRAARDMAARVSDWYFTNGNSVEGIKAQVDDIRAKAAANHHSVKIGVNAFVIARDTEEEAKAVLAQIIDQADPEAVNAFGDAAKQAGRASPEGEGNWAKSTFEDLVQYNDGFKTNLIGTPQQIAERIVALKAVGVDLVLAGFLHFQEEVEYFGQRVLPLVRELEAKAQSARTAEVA

SsuD = settings: read-out: KD for FMN binding; E. coli SsuD; cited from earlier work
SfnG [3] = molecular target: T2, SfnG; test: Mixed dialkylsulfone monooxygenation endpoint assay; type: biochemical; settings: 1 mM substrate, 8 µM SfnG, 1 µM MsuE, 500 µM NADH, 2 µM FMN, 30 °C, 80 min

SMILES: C[S+](C)[O-] [DMSO]
- SfnG activity against the compound (SfnG [1]): not active

SMILES: Cc1cc2nc3c(=O)[nH]c(=O)nc-3n(C[C@H](O)[C@H](O)[C@H](O)COP(=O)(O)O)c2cc1C [FMN, riboflavin 5´-monophosphate sodium salt]
- Kd (MsuE): 0.54 ± 0.06 µM
- koff (SfnG [2]): 0.42 s⁻¹
- fold decrease in KD by SPR with 1% (v/v) DMSO in the running buffer (SfnG [2]; FMN binding to SfnG, with 1% (v/v) DMSO versus without): 2.7 fold
- koff (SfnG [2]; read-out: koff rate constant with DMSO2 in the running buffer): 0.00836 s⁻¹
- Kd (SsuD): 10 µM

SMILES: CCS(=O)(=O)CC [diethylsulfone]
- product(s) of conversion by SfnG (1H NMR endpoint assay) (SfnG [3]): ethanesulfinate
